Results published in ChEMBL document CHEMBL2406910, “Structures and potential antitumor activity of sesterterpenes from the marine sponge Hyrtios communis” (J Nat Prod, 2013).

How the values were obtained:
T47D = assay: Antiproliferative activity against human T47D cells after 48 hrs by SRB assay; format: functional, cell-based
How it was run: (§1)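 Human breast tumor T47D and MDA-MB-231 cells (ATCC) were treated with compounds for 48 h, and proliferation/viability was measured. […] Cycloheximide and rotenone served as positive controls.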

MDA-MB-231 = assay: Antiproliferative activity against human MDA-MB-231 cells after 48 hrs by SRB assay; format: functional, cell-based; conditions: MDA-MB-231, 48 h; how it was run: as §1
[1] = Inhibition of hypoxia-induced HIF-1 activation in human T47D cells by luciferase reporter gene assay; format: cell-based
How it was run: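 T47D cells carrying the reporter were incubated under hypoxia (1% O2) for 16 h while exposed to a range of compound concentrations. […] Cycloheximide and rotenone served as positive controls.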

Structure (SMILES)	IC50 (T47D) [µM]	IC50 (MDA-MB-231) [µM]	IC50 [1] [µM]
CC(=O)O[C@H](C/C=C(\C)CC/C=C(\C)CCC1=C(C)CCC(=O)C1(C)C)C1=CC(=O)OC1	> 10	> 10	3.5
CC1=C(CC/C(C)=C/CC/C(C)=C/CCC2=CC(=O)OC2O)C(C)(C)C(=O)CC1 (configuration not stated)	> 10	> 10	6.2
CC1=C(CCC(C)(O)/C=C/C/C(C)=C/CCC2=CC(=O)OC2O)C(C)(C)CCC1 (configuration not stated)	> 10	> 10	
C=C1CCCC(C)(C)C1(O)CC/C(C)=C/CC/C(C)=C/CCC1=CC(=O)OC1O (configuration not stated)	> 10	> 10	
CC1=C(CC/C(C)=C/CC/C(C)=C/CCC2=CC(=O)OC2O)C(C)(C)CCC1=O (configuration not stated) [ACANTHOLIDE B]	> 10	> 10	
CC1=C(CC/C(C)=C/CC/C(C)=C/CCC2=CC(=O)OC2O)C(C)(C)CCC1 (configuration not stated) [LUFFARIELLOLIDE]	5.1	4.5	3.6

Results, then the compound that gave them:

IC50 (T47D) [µM]	IC50 (MDA-MB-231) [µM]	IC50 [1] [µM]	Structure (SMILES)
> 10	> 10		CC1=C(CC/C(C)=C/CC/C(C)=C/C[C@@H](O)C2=CC(=O)OC2)C(C)(C)CCC1
> 10	> 10		CC(=O)CCCC(C)(C)C(=O)CC/C(C)=C/CC/C(C)=C/CCC1=CC(=O)OC1O (configuration not stated)
> 10	> 10		CC1=C(CC/C(C)=C/CC/C(C)=C/CCC2=CC(=O)OC2O)C(C)(C)CCC1O (configuration not stated)
> 10	> 10	7.1	C=C(CCC1=C(C)CCCC1(C)C)C(O)CC/C(C)=C/CCC1=CC(=O)OC1O (configuration not stated)
> 10	> 10	3.2	CC1=C(CC/C(C)=C/CC/C(C)=C/C[C@@H](O)C2=CC(=O)OC2)C(C)(C)C(=O)CC1
